Assay [1] in a line: Inhibition of bovine brain tubulin assembly by turbidimetry based spectrophotometric method. Also on record: species or system Bos taurus.
The nature of assay [2]: Antiproliferative activity against human Panel NCI-56 (56 carcinoma cell lines) measured after 48 hrs by SRB assay. The class given is functional. In outline:
(§1)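 Full NCI human tumor cell line panel; selected compounds tested at five doses, 10^-4 to 10^-8 M, with growth inhibition summarised as the mean graph mid-point (MG_MID) across the panel.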

Assay [3] deals with T1, Tubulin (Homo sapiens) (UniProt P68371+Q9H4B7+P0DPH7+P68366+Q13509+Q71U36+P04350+Q3ZCM7+P07437+P68363+Q9BQE3+Q6PEY2+Q13885+Q9BVA1+Q9BUF5). The assay can be described thus: Inhibition of [3H]colchicine binding to tubulin (unknown origin) at 50 uM by DEAE-cellulose filter method relative to control. Type of assay: protein-complex assay.
The nature of assay [4]: Antiproliferative activity against human Panel NCI-55 (55 carcinoma cell lines) measured after 48 hrs by SRB assay. The class given is functional. In outline:
as §1

The subject of assay [5] is HeLa. The assay can be described thus: Cell cycle arrest in human HeLa cells assessed as reduction in total cdc25c expression at 10 uM measured after 24 hrs by Western blot analysis. Type of assay: functional, cell-based. In outline: (§2)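 HeLa cells treated 24 h at 1 or 10 µM, washed in cold PBS, lysed on ice 30 min, protein quantified by BCA; western blot for cdc25c, p-cdc2 Y15 and cyclin B1, membranes stripped and reprobed for vinculin as loading control.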

For assay [6], the system named is HeLa. The assay can be described thus: Cell cycle arrest in human HeLa cells assessed as reduction in accumulation at G1 phase at 0.1 to 10 uM measured after 24 hrs by propidium iodide staining based flow cytometry. Type of assay: functional. To be noted: dose 0.1-10 µM. In outline:
(§3)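 HeLa cells exposed 24 h at 0.1, 1 and 10 µM; fixed, labelled with propidium iodide and analysed by flow cytometry for the fraction in each cycle phase; mean ± SEM of three experiments.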
A general note: In flow cytometry, cells or beads pass a laser one at a time.

Assay [7] deals with HeLa. The assay can be described thus: Induction of apoptosis in human HeLa cells assessed as increase in necrotic cells at 10 uM measured after 48 hrs by Annexin V-FITC/propidium iodide staining based flow cytometry. Type of assay: functional, cell-based. In outline:
(§4)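 HeLa cells incubated 24 or 48 h at the stated concentrations, double stained with annexin V-FITC and PI, and surface phosphatidylserine measured by flow cytometry to separate live, early apoptotic, late apoptotic and necrotic cells; mean ± SEM of three independent experiments; p vs control.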

A short description of assay [8]: Antiproliferative activity against human Panel NCI-57 (57 carcinoma cell lines) measured after 48 hrs by SRB assay. The class given is functional. In outline:
as §1
(Sulforhodamine B stains cellular protein and so reports cell mass.)

The subject of assay [9] is HeLa. The assay is described as follows: Cell cycle arrest in human HeLa cells assessed as increase in cyclin B1 expression at 10 uM measured after 24 hrs by Western blot analysis. Type of assay: functional, cell-based. In outline: as §2
Assay [10] concerns HeLa. The assay is described as follows: Cell cycle arrest in human HeLa cells assessed as reduction in phosphorylated cdc2 expression at 10 uM measured after 24 hrs by Western blot analysis. The class given is functional, cell-based. In outline: as §2
Background: A western blot detects proteins with antibodies after separation by electrophoresis.

Assay [11] relates to HeLa. The assay can be described thus: Induction of mitochondrial potential loss in human HeLa cells measured after 24 to 48 hrs by JC1 staining based flow cytometry. The class given is functional, cell-based. To be noted: dose 1-10 µM, time 24-48 hrs. In short, it runs like this:
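Mitochondrial membrane potential in HeLa cells after 24 or 48 h at 1 and 10 µM; JC-1 staining, excitation 490 nm, monomer emission at 530 nm versus aggregate at 590 nm […], read by flow cytometry; mean ± SEM, three independent experiments.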

Assay [12] relates to HeLa. The assay is described as follows: Induction of apoptosis in human HeLa cells assessed as increase in PARP cleavage at 10 uM measured after 24 hrs by Western blot analysis. The class given is functional, cell-based. In short, it runs like this:
(§5)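 After 24 h exposure of HeLa cells to 1 or 10 µM, lysates were blotted for cleaved caspase-9 and PARP; primary antibodies 2 h at room temperature, peroxidase secondary 1 h, ECL detection, vinculin reprobe for equal loading.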

Assay [13] has as its system HeLa. The assay is described as follows: Induction of apoptosis in human HeLa cells assessed as increase in caspase-9 activation at 10 uM measured after 24 hrs by Western blot analysis. The class given is functional, cell-based. In outline:
as §5

The subject of assay [14] is HeLa. The assay can be described thus: Induction of apoptosis in human HeLa cells at 10 uM measured after 48 hrs by Annexin V-FITC/propidium iodide staining based flow cytometry. Type of assay: functional, cell-based. In short, it runs like this: as §4
Assay [15] concerns HeLa. The assay is described as follows: Induction of apoptosis in human HeLa cells assessed as increase in annexin-V positive cells at 10 uM measured after 24 hrs by Annexin V-FITC/propidium iodide staining based flow cytometry. Type of assay: functional, cell-based. In short, it runs like this:
as §4

The subject of assay [16] is HeLa. The assay can be described thus: Cell cycle arrest in human HeLa cells assessed as accumulation at G2/M phase at 10 uM measured after 24 hrs by propidium iodide staining based flow cytometry relative to control. Type of assay: functional. In short, it runs like this: as §3
For assay [17], the system named is HeLa. The assay is described as follows: Cell cycle arrest in human HeLa cells assessed as reduction in accumulation at S phase at 0.1 to 10 uM measured after 24 hrs by propidium iodide staining based flow cytometry. To be noted: dose 0.1-10 µM. The class given is functional. In short, it runs like this: as §3
The subject of assay [18] is HeLa. The assay can be described thus: Cell cycle arrest in human HeLa cells assessed as increase in accumulation at G2/M phase measured after 24 hrs by propidium iodide staining based flow cytometry. Type of assay: functional. To be noted: dose 0.1-10 µM. In short, it runs like this: as §3
The target of assay [19] is T1, Tubulin (Homo sapiens). The assay is described as follows: Inhibition of [3H]colchicine binding to tubulin (unknown origin) at 5 uM by DEAE-cellulose filter method relative to control. Type of assay: protein-complex assay.

Calls of active or inactive are those of the source. The rule behind the calls is not given here.

Broadly, the IC50 is the point on the concentration scale where inhibition reaches its midpoint. A high value points to weaker potency in that assay. Broadly, the GI50 is the concentration that inhibits growth by half. A higher GI50 goes with lower sensitivity of the cells. On to `O=C(Nc1nc2c(s1)CCc1c-2c(Br)n(Cc2ccccc2)c1Br)c1ccccc1`, for which the IC50 in assay [1] is greater than 20000 nM. Halving of growth in assay [2] (GI50) required 1200 nM.
The term inhibition denotes the share of the control response that was lost under treatment. Read a high inhibition as strong suppression. Compound `COc1ccc(Cn2c(Br)c3c(c2-c2cc(OC)c(OC)c(OC)c2)CCc2sc(NC(C)=O)nc2-3)cc1` displayed an inhibition on Tubulin (Homo sapiens) [3] of 41%. For the same compound, half-maximal inhibition in assay [1] (IC50) was put at 12000 nM. This compound showed a GI50 in assay [4] of 610 nM.
For `Nc1nc2c(s1)CCc1c-2c(Br)n(Cc2ccccc2)c1Br`, the half-inhibitory concentration (IC50) in assay [1] was greater than 20000 nM. In assay [2], the GI50 is 530 nM.
Consider `COc1cc(-c2c3c(cn2S(=O)(=O)c2ccccc2)-c2nc(N)sc2CC3)cc(OC)c1OC`, for which the outcome in the assay on HeLa [5], with HeLa [6], with HeLa [7], in the assay on HeLa [9], in the assay with HeLa [10] and in the assay with HeLa [12] was Active. The result in the assay on HeLa [13], with HeLa [14], in the assay with HeLa [15] and in the assay on HeLa [17] was Active. In assay [8], the concentration for 50% growth inhibition (GI50) came to 220 nM. The compound also registered a half-inhibitory concentration (IC50) in assay [1] greater than 20000 nM. Moreover, the Activity entry in the assay with HeLa [11] was “Dose-dependent effect”; in the assay with HeLa [16] it was greater than 70%; in the assay with HeLa [18], “Dose-dependent effect”.
Consider `COc1ccc(Cn2c(Br)c3c(c2-c2cc(OC)c(OC)c(OC)c2)CCc2sc(N)nc2-3)cc1`, for which the outcome in the assay with HeLa [6], in the assay on HeLa [7], with HeLa [9], in the assay with HeLa [12], with HeLa [13] and with HeLa [14] was Active. Besides, the result with HeLa [15] and in the assay on HeLa [17] was Active. Besides, on Tubulin (Homo sapiens) [3], the inhibition was found to be 22%. Moreover, the GI50 in [8] was determined as 210 nM. Also, the IC50 in assay [1] was greater than 20000 nM. Moreover, the Activity result in the assay with HeLa [11] was “Dose-dependent effect”; in the assay on HeLa [16], greater than 70%.
Take `COc1ccc(Cn2c(Br)c3c(c2Br)-c2nc(N)sc2CC3)cc1`: the inhibition on Tubulin (Homo sapiens) [19] turned out to be 11%; on Tubulin (Homo sapiens) [3] it was 60%. For the same compound, the half-inhibitory concentration (IC50) in assay [1] stood at 7800 nM. The compound also returned a 50% growth inhibitory concentration (GI50) in assay [2] of 410 nM.

The record behind these values is ChEMBL document CHEMBL4732137, “Insight on [1,3]thiazolo[4,5-e]isoindoles as tubulin polymerization inhibitors” (Eur J Med Chem, 2021).
